According to ChEMBL document CHEMBL4219232, “Discovery of novel serine palmitoyltransferase inhibitors as cancer therapeutic agents” (Bioorg Med Chem, 2018):
Converted amounts (≈) assume the structure as drawn.

How the values were obtained:
[1] = Clearance in mouse liver microsomes in presence of NADPH; assay type: ADME, microsome; details: read-out: CLH
Summary of the method: (§1)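 Metabolic clearance was measured in human or mouse liver microsomes with NADPH, n = 2, in μL/min/mg.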

[2] = Oral bioavailability in non-fasted mouse at 1 mg/kg administered as cassette dosing by LC/MS/MS analysis; assay type: ADME, organism-based; details: in vivo
Summary of the method: (§2)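 Non-fasted mice received compounds as cassettes, intravenously at 0.1 mg/kg (10 compounds per cassette) or orally at 1 mg/kg (5 compounds per cassette). Blood was collected and centrifuged to plasma. Plasma was deproteinized with acetonitrile and centrifuged before analysis. Parameters are means of n = 3.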

[3] = Clearance in human liver microsomes in presence of NADPH; assay type: ADME, microsome; details: read-out: CLH; summary of the method: as §1
HCC4006 = assay: Growth inhibition of human HCC4006 cells assessed as inflection point after 5 days by cell-titer-glo luminescent cell viability assay; assay type: functional
Summary of the method: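 HCC4006 cells were grown in RPMI with 10% FBS and penicillin/streptomycin, seeded at 250 cells/well and cultured overnight. Cells were then exposed to compound for 5 days, and the medium was replaced with CellTiter-Glo reagent for a luminescence read. The IP is the concentration at the inflection point of the dose-response curve, n = 2.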

[4] = Inhibition of SPT in human HCC4006 cells assessed as reduction in ceramide content after 24 hrs in presence of C16-ceramide-d31/C14-phosphatidylcholine-d72 by LC/MS analysis; details: HCC4006, 24 h
[5] = molecular target: T1, Serine palmitoyltransferase 2 (Homo sapiens, UniProt O15270); assay: Inhibition of human SPT2 transfected in Freestyle293 cells using L-serine and palmitoyl-CoA as substrate preincubated for 60 mins followed by substrate addition measured after 15 mins by mass spectrometric analysis; assay type: cell-based
T1 sequence (O15270 whole entry): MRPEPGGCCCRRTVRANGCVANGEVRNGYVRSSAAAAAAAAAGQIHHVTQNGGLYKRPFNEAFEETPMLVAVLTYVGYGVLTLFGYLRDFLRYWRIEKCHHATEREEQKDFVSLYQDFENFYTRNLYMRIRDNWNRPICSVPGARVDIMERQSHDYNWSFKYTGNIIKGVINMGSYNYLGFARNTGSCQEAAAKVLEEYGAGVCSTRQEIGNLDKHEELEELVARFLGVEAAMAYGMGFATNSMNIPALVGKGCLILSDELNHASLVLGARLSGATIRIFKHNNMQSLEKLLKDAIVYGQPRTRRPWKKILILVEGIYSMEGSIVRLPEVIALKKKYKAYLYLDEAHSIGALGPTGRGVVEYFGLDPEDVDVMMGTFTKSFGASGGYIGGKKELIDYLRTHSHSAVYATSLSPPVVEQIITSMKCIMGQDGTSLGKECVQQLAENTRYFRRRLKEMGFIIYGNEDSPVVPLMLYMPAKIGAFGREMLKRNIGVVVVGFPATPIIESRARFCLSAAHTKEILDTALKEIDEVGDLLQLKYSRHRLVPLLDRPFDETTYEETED

[6] = Growth inhibition of human PL21 cells after 5 days by cell-titer-glo luminescent cell viability assay; assay type: functional; details: for IC50: Homo sapiens, PL-21, 120 h
Mus musculus [7] = assay: In vivo inhibition of SPT in tumors of human HCC1806 cells xenografted in mouse assessed as reduction in 3-KDS levels at 10 mg/kg, po measured after 8 hrs post dose by LC/MS analysis relative to control; assay type: functional
Summary of the method: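 HCC1806 breast cancer xenograft mice were dosed orally at 10 mg/kg. Tumor 3-KDS was quantified by LC/MS 8 h after dosing and compared with vehicle. Data are mean ± SD, n = 5, analysed by Dunnett's test.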

[8] = Antitumor activity against human PL21 cells xenografted in mouse at 10 mg/kg, po administered every other day for 2 weeks relative to control; assay type: functional
Summary of the method: (§3)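 PL-21 xenograft mice, n = 6 per group. Compound was suspended in 0.5% aqueous methylcellulose and given orally every other day for two weeks at 10 or 30 mg/kg. Tumor volume and body weight were followed. T/C is the median tumor weight of the treated group divided by that of the control group.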

[9] = Permeability of the compound from apical to basolateral side at pH 7.8 by PAMPA
[10] = MRT in non-fasted mouse at 1 mg/kg, po administered as cassette dosing by LC/MS/MS analysis; assay type: ADME, organism-based; details: in vivo; summary of the method: as §2
Mus musculus [11] = assay: Toxicity in mouse xenografted with human PL21 cells assessed as body weight loss at 10 to 30 mg/kg, po administered every other day for 2 weeks; assay type: organism-based; details: in vivo, 336 h; summary of the method: as §3
[12] = Total clearance in non-fasted mouse at 0.1 mg/kg, iv administered as cassette dosing by LC/MS/MS analysis; assay type: ADME, organism-based; details: in vivo; summary of the method: as §2
[13] = Tmax in non-fasted mouse at 1 mg/kg, po administered as cassette dosing by LC/MS/MS analysis; assay type: ADME, organism-based; details: in vivo; summary of the method: as §2
[14] = Thermodynamic solubility in Japanese pharmacopoeia disintegration test solution 2 at 6.8; assay type: physicochemical; details: Japanese pharmacopoeia disintegration test solution 2, pH 6.8; read-out: Therm_solubility
Summary of the method: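 Thermodynamic solubility was measured in Japanese Pharmacopoeia disintegration test solution 2 at pH 6.8.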

[15] = Cmax in non-fasted mouse at 1 mg/kg, po administered as cassette dosing by LC/MS/MS analysis; assay type: ADME, organism-based; design: dose 1 mg/kg, route oral; details: in vivo; summary of the method: as §2
[16] = Volume of distribution at steady state in non-fasted mouse at 0.1 mg/kg, iv administered as cassette dosing by LC/MS/MS analysis; assay type: ADME, organism-based; details: in vivo, read-out: Vdss; summary of the method: as §2
[17] = Antitumor activity against human PL21 cells xenografted in mouse at 30 mg/kg, po administered every other day for 2 weeks relative to control; assay type: functional; summary of the method: as §3
[18] = AUC in non-fasted mouse at 1 mg/kg, po administered as cassette dosing by LC/MS/MS analysis; assay type: ADME, organism-based; details: in vivo; summary of the method: as §2

**Q.** Which results are given for `COc1ccc(C(=O)N2CCC(NC(=O)c3ccccc3Cl)c3c2cnn3C)cc1OC` (racemic)?
**A.** microsomal CLint [1]: 6 µL/min/mg; bioavailability [2]: 28%; microsomal CLint [3]: 6 µL/min/mg; IP (HCC4006): 250 nM

**Q.** What does the source list for `CCCCCCC(=O)CCCCCC/C=C/C[C@@H](O)[C@H](O)[C@@](N)(CO)C(=O)O` [MYRIOCIN]?
**A.** IC50 [4]: 1.5 nM; IC50 [5]: 0.13 nM; Imax [6]: >90%; IC50 [6]: 7.8 nM; IP (HCC4006): 2.1 nM

**Q.** For `COc1ccc(C(=O)N2CCC(Nc3ccc(Cl)cc3)c3ccc(Cl)cc32)cc1OC` (stereo not given), which IP (HCC4006) is on record?
**A.** The IP was 12000 nM.

**Q.** Which inhibition in vivo at 10 mg/kg (Mus musculus [7]) does the source give for `COc1cc(C(=O)N2CC[C@H](NC(=O)c3ccccc3OC(F)(F)F)c3c2cnn3C(C)C)cnc1OC` here?
**A.** The inhibition in vivo at 10 mg/kg was 40%.

**Q.** And the T/C [8]?
**A.** The T/C was 52%.

**Q.** And the Papp [9]?
**A.** Its Papp is 16.7 ×10⁻⁶ cm/s.

**Q.** What about the microsomal CLint [1] of the same compound?
**A.** The microsomal CLint was 5 µL/min/mg.

**Q.** And the bioavailability [2]?
**A.** The bioavailability was 53%.

**Q.** And the MRT [10]?
**A.** Its MRT is 1.4 h.

**Q.** What about the IC50 [4] of the same compound?
**A.** Its IC50 is 2.4 nM.

**Q.** And the Activity (Mus musculus [11])?
**A.** The Activity was “Non-Toxic”.

**Q.** And the clearance [12]?
**A.** Its clearance is 15.9 mL/min/kg.

**Q.** And the Tmax [13]?
**A.** The Tmax was 0.5 h.

**Q.** And the solubility thermodynamic [14]?
**A.** The solubility thermodynamic was 24 µg/mL (≈ 45 µM).

**Q.** And the Cmax [15]?
**A.** The Cmax was 309 ng/mL.

**Q.** And the Vd [16]?
**A.** The Vd was 1.13 L/kg.

**Q.** And the T/C [17]?
**A.** The T/C was 38%.

**Q.** And the microsomal CLint [3]?
**A.** The microsomal CLint was 6 µL/min/mg.

**Q.** And the Imax [6]?
**A.** The Imax was greater than 90%.

**Q.** What about the IC50 [6] of the same compound?
**A.** Its IC50 is 4.1 nM.

**Q.** And the AUC [18]?
**A.** The AUC was 572 ng·h/mL.

**Q.** And the IP (HCC4006)?
**A.** The IP was 3.9 nM.

**Q.** With `COc1ccc(C(=O)N2CCC(NC(=O)c3ccccc3Cl)c3ccc(Cl)cc32)cc1OC` (stereo not given) as the compound, how does the microsomal CLint [1] read?
**A.** The microsomal CLint was 216 µL/min/mg.

**Q.** What about the microsomal CLint [3] of the same compound?
**A.** The microsomal CLint was 132 µL/min/mg.

**Q.** And the IP (HCC4006)?
**A.** Its IP is 500 nM.

**Q.** For `Cn1nc(C(F)(F)F)cc1C(=O)N[C@@H]1CCN(C(=O)c2cc(Cl)c3nccnc3c2)C[C@@H]1c1ccccc1`, which inhibition in vivo at 10 mg/kg (Mus musculus [7]) is on record?
**A.** The inhibition in vivo at 10 mg/kg was 40%.

**Q.** What about the Papp [9] of the same compound?
**A.** Its Papp is 20.3 ×10⁻⁶ cm/s.

**Q.** What about the microsomal CLint [1] of the same compound?
**A.** Its microsomal CLint is 60 µL/min/mg.

**Q.** And the bioavailability [2]?
**A.** The bioavailability was 56%.

**Q.** And the MRT [10]?
**A.** Its MRT is 2.7 h.

**Q.** What about the IC50 [4] of the same compound?
**A.** The IC50 was 2.3 nM.

**Q.** What about the clearance [12] of the same compound?
**A.** Its clearance is 8.45 mL/min/kg.

**Q.** And the Tmax [13]?
**A.** Its Tmax is 1.2 h.

**Q.** And the solubility thermodynamic [14]?
**A.** The solubility thermodynamic was 8 µg/mL (≈ 14.7 µM).

**Q.** And the Cmax [15]?
**A.** The Cmax was 282 ng/mL.

**Q.** What about the Vd [16] of the same compound?
**A.** Its Vd is 0.75 L/kg.

**Q.** What about the microsomal CLint [3] of the same compound?
**A.** The microsomal CLint was less than 1 µL/min/mg.

**Q.** What about the Imax [6] of the same compound?
**A.** The Imax was greater than 90%.

**Q.** And the IC50 [6]?
**A.** The IC50 was 11 nM.

**Q.** And the AUC [18]?
**A.** The AUC was 1110 ng·h/mL.

**Q.** And the IP (HCC4006)?
**A.** The IP was 11 nM.

**Q.** With `COc1cc(C(=O)N2CC[C@@H](NC(=O)c3ccccc3OC(F)(F)F)c3c2cnn3C(C)C)cnc1OC` as the compound, how does the IP (HCC4006) read?
**A.** Its IP is greater than 30000 nM.

**Q.** Which IP (HCC4006) does the source give for `COc1ccc(C(=O)N2CC[C@@H](NC(=O)c3ccccc3Cl)[C@H](c3ccccc3)C2)cc1OC` here?
**A.** The IP was 570 nM.

**Q.** Which results are given for `COc1cc(C(=O)N2CCC(NC(=O)c3ccccc3OC(F)(F)F)c3c2cnn3C(C)C)cnc1OC` (racemic)?
**A.** bioavailability [2]: 25%; microsomal CLint [3]: 15 µL/min/mg; IP (HCC4006): 23 nM

**Q.** Which results are given for `COc1ccc(C(=O)N2CC[C@@H](NC(=O)c3ccccc3Cl)[C@@H](c3ccccc3)C2)cc1OC`?
**A.** microsomal CLint [1]: 245 µL/min/mg; bioavailability [2]: < 1%; microsomal CLint [3]: 21 µL/min/mg; IP (HCC4006): 14 nM

**Q.** Which IP (HCC4006) does the source give for `COc1ccc(C(=O)N2CC[C@H](NC(=O)c3ccccc3Cl)[C@H](c3ccccc3)C2)cc1OC` here?
**A.** The IP was 3800 nM.

**Q.** With `COc1ccc(C(=O)N2CCC(NC(=O)c3ccccc3Cl)C(c3ccccc3)C2)cc1OC` (mixture of isomers) as the compound, how does the IP (HCC4006) read?
**A.** Its IP is 41 nM.

**Q.** For `COc1ccc(C(=O)N2CC[C@H](NC(=O)c3ccccc3Cl)[C@@H](c3ccccc3)C2)cc1OC`, which IP (HCC4006) is on record?
**A.** Its IP is greater than 30000 nM.
